ChEMBL document CHEMBL3992547, “Antimicrobial activity of rhodanine-3-acetic acid derivatives” (Bioorg Med Chem, 2017)
Converted amounts (≈) assume the structure as drawn. The source made the active and inactive calls. The calls are words filed in the database; no cut-off is given here.

How the values were obtained:
Mycobacterium kansasii [1] = experiment: Antimycobacterial activity against Mycobacterium kansasii isolate 6509/96 after 7 days by micromethod; assay type: functional; conditions: isolate 6509/96, 168 h
[2] = system: Mycobacterium tuberculosis; experiment: Antimycobacterial activity against Mycobacterium tuberculosis H37Rv 331/88 measured after 21 days by micromethod; assay type: functional; conditions: H37Rv 331/88, 504 h
[3] = system: Trichophyton mentagrophytes; experiment: Antifungal activity against Trichophyton mentagrophytes 445 after 72 hrs by microdilution broth assay; assay type: functional; conditions: Trichophyton mentagrophytes, 445, 72 h
How it was run: (§1)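 Broth microdilution per CLSI M38-A2 in RPMI 1640 with glutamine, buffered to pH 7.0 with MOPS, with DMSO as diluent. Final inoculum is 0.5–5 × 10⁴ CFU/mL. Plates are incubated in the dark at 35 °C in humid air and read visually and/or at 540 nm after 72 and 120 h. MIC is at least 50% growth reduction versus control.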

Klebsiella pneumoniae [4] = experiment: Antibacterial activity against ESBL positive Klebsiella pneumoniae J 14368/08 up to 500 uM incubated for 24 to 48 hrs under dark condition by microdilution broth assay; assay type: functional
How it was run: (§2)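 Broth microdilution per M07-A07, modified, in Mueller-Hinton broth adjusted to pH 7.4 (±0.2). Inoculum is prepared in sterile water to McFarland 0.5 (1.5 × 10⁸ CFU/mL). Plates are incubated in the dark at 35 °C in humid air. MIC is read after 24 and 48 h as at least 95% growth reduction versus control (IC₉₅).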

Mycobacterium avium [5] = experiment: Antimycobacterial activity against Mycobacterium avium 330/88 measured after 21 days by micromethod; assay type: functional; conditions: 330/88, 504 h
Mycobacterium kansasii [6] = experiment: Antimycobacterial activity against Mycobacterium kansasii isolate 6509/96 after 21 days by micromethod; assay type: functional; conditions: isolate 6509/96, 504 h
Candida albicans [7] = experiment: Antifungal activity against Candida albicans ATCC 44859 after 24 hrs by microdilution broth assay; assay type: functional; conditions: ATCC 44859, 24 h
How it was run: (§3)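 Broth microdilution per CLSI M27-A3 and M38-A2 in RPMI 1640 with glutamine, buffered to pH 7.0 with MOPS. Compounds are diluted in DMSO. Final inoculum is 5 × 10³ CFU/mL for yeasts and 0.5–5 × 10⁴ CFU/mL for moulds. Plates are incubated in the dark at 35 °C in humid air and read visually and/or at 540 nm after 24 and 48 h. MIC is ≥80% growth reduction (IC₈₀) for yeasts and ≥50% (IC₅₀) for filamentous fungi.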

Trichosporon asahii [8] = experiment: Antifungal activity against Trichosporon asahii 1188 after 48 hrs by microdilution broth assay; assay type: functional; conditions: Trichosporon asahii, 1188, 48 h; how it was run: as §3
[9] = system: Trichophyton mentagrophytes; experiment: Antifungal activity against Trichophyton mentagrophytes 445 after 120 hrs by microdilution broth assay; assay type: functional; conditions: Trichophyton mentagrophytes, 445, 120 h; how it was run: as §1
Nakaseomyces glabratus [10] = experiment: Antifungal activity against Candida glabrata 20/I after 24 hrs by microdilution broth assay; assay type: functional; how it was run: as §3
Mycobacterium kansasii [11] = experiment: Antimycobacterial activity against Mycobacterium kansasii isolate 235/80 after 14 days by micromethod; assay type: functional; conditions: isolate 235/80, 336 h
Aspergillus fumigatus [12] = experiment: Antifungal activity against Aspergillus fumigatus 231 after 24 hrs by microdilution broth assay; assay type: functional; conditions: Aspergillus fumigatus, 231, 24 h; how it was run: as §3
Aspergillus fumigatus [13] = experiment: Antifungal activity against Aspergillus fumigatus 231 after 48 hrs by microdilution broth assay; assay type: functional; conditions: Aspergillus fumigatus, 231, 48 h; how it was run: as §3
Lichtheimia corymbifera = experiment: Antifungal activity against Absidia corymbifera 272 after 24 to 48 hrs hrs by microdilution broth assay; assay type: functional; how it was run: as §3
Mycobacterium avium [14] = experiment: Antimycobacterial activity against Mycobacterium avium 330/88 measured after 14 days by micromethod; assay type: functional; conditions: 330/88, 336 h
[15] = system: Mycobacterium tuberculosis; experiment: Antimycobacterial activity against Mycobacterium tuberculosis H37Rv 331/88 measured after 14 days by micromethod; assay type: functional; conditions: H37Rv 331/88, 336 h
Pseudomonas aeruginosa = experiment: Antibacterial activity against Pseudomonas aeruginosa CCM 1961 up to 500 uM incubated for 24 to 48 hrs under dark condition by microdilution broth assay; assay type: functional; how it was run: as §2
Klebsiella pneumoniae [16] = experiment: Antibacterial activity against Klebsiella pneumoniae D 11750/08 up to 500 uM incubated for 24 to 48 hrs under dark condition by microdilution broth assay; assay type: functional; how it was run: as §2
Pichia kudriavzevii = experiment: Antifungal activity against Candida krusei E28 after 24 to 48 hrs hrs by microdilution broth assay; assay type: functional; how it was run: as §3
Mycobacterium kansasii [17] = experiment: Antimycobacterial activity against Mycobacterium kansasii isolate 235/80 after 7 days by micromethod; assay type: functional; conditions: isolate 235/80, 168 h
Trichosporon asahii [18] = experiment: Antifungal activity against Trichosporon asahii 1188 after 24 hrs by microdilution broth assay; assay type: functional; conditions: Trichosporon asahii, 1188, 24 h; how it was run: as §3
Candida tropicalis [19] = experiment: Antifungal activity against Candida tropicalis 156 after 48 hrs by microdilution broth assay; assay type: functional; conditions: Candida tropicalis, 156, 48 h; how it was run: as §3
Candida tropicalis [20] = experiment: Antifungal activity against Candida tropicalis 156 after 24 hrs by microdilution broth assay; assay type: functional; conditions: Candida tropicalis, 156, 24 h; how it was run: as §3
Nakaseomyces glabratus [21] = experiment: Antifungal activity against Candida glabrata 20/I after 48 hrs by microdilution broth assay; assay type: functional; how it was run: as §3
Mycobacterium kansasii [22] = experiment: Antimycobacterial activity against Mycobacterium kansasii isolate 6509/96 after 14 days by micromethod; assay type: functional; conditions: isolate 6509/96, 336 h
Candida albicans [23] = experiment: Antifungal activity against Candida albicans ATCC 44859 after 48 hrs by microdilution broth assay; assay type: functional; conditions: ATCC 44859, 48 h; how it was run: as §3
[24] = Solubility of the compound in Sula's semisynthetic medium up to 1 mM; assay type: physicochemical
Mycobacterium kansasii [25] = experiment: Antimycobacterial activity against Mycobacterium kansasii isolate 235/80 after 21 days by micromethod; assay type: functional; conditions: isolate 235/80, 504 h
Staphylococcus aureus [26] = experiment: Antibacterial activity against Staphylococcus aureus CCM 4516/08 incubated for 24 hrs under dark condition by microdilution broth assay; assay type: functional; conditions: CCM 4516/08, 24 h; how it was run: as §2
[27] = system: Staphylococcus epidermidis; experiment: Antibacterial activity against Staphylococcus epidermidis H 6966/08 incubated for 24 hrs under dark condition by microdilution broth assay; assay type: functional; conditions: H 6966/08, 24 h; how it was run: as §2
Staphylococcus aureus [28] = experiment: Antibacterial activity against methicillin-resistant Staphylococcus aureus H 5996/08 incubated for 24 hrs under dark condition by microdilution broth assay; assay type: functional; conditions: H 5996/08, 24 h
How it was run: (§4)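 Microdilution broth method modified per M07-A07, in Mueller-Hinton broth adjusted to pH 7.4 (±0.2). Inoculum made in sterile water to 0.5 McFarland (1.5 × 10⁸ CFU/mL). Plates incubated in the dark at 35 °C in a humid atmosphere, with reads at 24 and 48 h. MIC taken as at least 95% growth reduction (IC₉₅) versus control.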

Enterococcus [29] = experiment: Antibacterial activity against Enterococcus sp. J 14365/08 incubated for 48 hrs under dark condition by microdilution broth assay; conditions: J 14365/08, 48 h
Staphylococcus aureus [30] = experiment: Antibacterial activity against Staphylococcus aureus CCM 4516/08 incubated for 48 hrs under dark condition by microdilution broth assay; assay type: functional; conditions: CCM 4516/08, 48 h; how it was run: as §2
Escherichia coli [31] = experiment: Antibacterial activity against Escherichia coli CCM 4517 incubated for 48 hrs under dark condition by microdilution broth assay; assay type: functional; conditions: CCM 4517, 48 h; how it was run: as §2
[32] = system: Staphylococcus epidermidis; experiment: Antibacterial activity against Staphylococcus epidermidis H 6966/08 incubated for 48 hrs under dark condition by microdilution broth assay; assay type: functional; conditions: H 6966/08, 48 h; how it was run: as §2
Staphylococcus aureus [33] = experiment: Antibacterial activity against methicillin-resistant Staphylococcus aureus H 5996/08 incubated for 48 hrs under dark condition by microdilution broth assay; assay type: functional; conditions: H 5996/08, 48 h; how it was run: as §4
Escherichia coli [34] = experiment: Antibacterial activity against Escherichia coli CCM 4517 incubated for 24 hrs under dark condition by microdilution broth assay; assay type: functional; conditions: CCM 4517, 24 h; how it was run: as §2
Enterococcus [35] = experiment: Antibacterial activity against Enterococcus sp. J 14365/08 incubated for 24 hrs under dark condition by microdilution broth assay; conditions: J 14365/08, 24 h

Structure (SMILES) | MIC (Mycobacterium kansasii [1]) [µM] | MIC [2] [µM] | Activity (Klebsiella pneumoniae [4]) | MIC (Mycobacterium avium [5]) [µM] | MIC (Mycobacterium kansasii [6]) [µM] | MIC (Mycobacterium kansasii [11]) [µM] | Activity (Lichtheimia corymbifera) | MIC (Mycobacterium avium [14]) [µM] | MIC [15] [µM] | Activity (Pseudomonas aeruginosa) | Activity (Klebsiella pneumoniae [16]) | Activity (Pichia kudriavzevii) | MIC (Mycobacterium kansasii [17]) [µM] | MIC (Mycobacterium kansasii [22]) [µM] | solubility [24] | MIC (Mycobacterium kansasii [25]) [µM] | MIC95 (Staphylococcus aureus [26]) [µM] | MIC95 [27] [µM] | MIC95 (Staphylococcus aureus [28]) [µM] | MIC95 (Enterococcus [29]) [µM] | further results
O=C(O)CN1C(=O)/C(=C/c2ccccn2)SC1=S | 500 (≈ 140 µg/mL) | 500 (≈ 140 µg/mL) | inactive | 1000 (≈ 280 µg/mL) | 1000 (≈ 280 µg/mL) | 1000 (≈ 280 µg/mL) | inactive | 1000 (≈ 280 µg/mL) | 250 (≈ 70.1 µg/mL) | inactive | inactive | inactive | 500 (≈ 140 µg/mL) | 500 (≈ 140 µg/mL) | Soluble | 1000 (≈ 280 µg/mL) |  |  |  |  | MIC50 [3]: ≥ 0.98 µM; MIC80 (Candida albicans [7]): ≥ 0.98 µM; MIC80 (Trichosporon asahii [8]): ≥ 0.98 µM; MIC50 [9]: ≥ 0.98 µM; MIC80 (Nakaseomyces glabratus [10]): ≥ 0.98 µM; MIC50 (Aspergillus fumigatus [12]): ≥ 0.98 µM; MIC50 (Aspergillus fumigatus [13]): ≥ 0.98 µM; MIC80 (Trichosporon asahii [18]): ≥ 0.98 µM; MIC80 (Candida tropicalis [19]): ≥ 0.98 µM; MIC80 (Candida tropicalis [20]): ≥ 0.98 µM; MIC80 (Nakaseomyces glabratus [21]): ≥ 0.98 µM; MIC80 (Candida albicans [23]): ≥ 0.98 µM
O=C(O)CN1C(=O)/C(=C/c2cc(Br)ccc2O)SC1=S | 62.5 (≈ 23.4 µg/mL) | 62.5 (≈ 23.4 µg/mL) | inactive | 62.5 (≈ 23.4 µg/mL) | 250 (≈ 93.6 µg/mL) | 62.5 (≈ 23.4 µg/mL) | inactive | 62.5 (≈ 23.4 µg/mL) | 32 (≈ 12 µg/mL) | inactive | inactive | inactive | 62.5 (≈ 23.4 µg/mL) | 125 (≈ 46.8 µg/mL) | Soluble | 62.5 (≈ 23.4 µg/mL) | 250 (≈ 93.6 µg/mL) | 62.5 (≈ 23.4 µg/mL) | 125 (≈ 46.8 µg/mL) | 500 (≈ 187 µg/mL) | MIC95 (Staphylococcus aureus [30]): 250 µM (≈ 93.6 µg/mL); MIC95 (Escherichia coli [31]): 500 µM (≈ 187 µg/mL); MIC95 [32]: 62.5 µM (≈ 23.4 µg/mL); MIC95 (Staphylococcus aureus [33]): 125 µM (≈ 46.8 µg/mL); MIC95 (Escherichia coli [34]): 500 µM (≈ 187 µg/mL); MIC95 (Enterococcus [35]): 500 µM (≈ 187 µg/mL)
O=C(CN1C(=O)CSC1=S)Oc1ccccc1 | 500 (≈ 134 µg/mL) | 1000 (≈ 267 µg/mL) | inactive | 1000 (≈ 267 µg/mL) | 1000 (≈ 267 µg/mL) | 1000 (≈ 267 µg/mL) | inactive | 1000 (≈ 267 µg/mL) | 1000 (≈ 267 µg/mL) | inactive | inactive | inactive | 500 (≈ 134 µg/mL) | 1000 (≈ 267 µg/mL) | Soluble | 1000 (≈ 267 µg/mL) | > 125 | > 125 | > 125 | > 125 | MIC95 (Staphylococcus aureus [30]): > 125 µM; MIC95 (Escherichia coli [31]): > 125 µM; MIC95 [32]: > 125 µM; MIC95 (Staphylococcus aureus [33]): > 125 µM; MIC95 (Escherichia coli [34]): > 125 µM; MIC95 (Enterococcus [35]): 125 µM (≈ 33.4 µg/mL)
